{"source": "the EternaBench riboswitch data", "key": {"MS2 coat protein [1]": {"test_system": "MS2 coat protein", "assay": "apparent Kd, MS2 coat protein; higher = weaker binding; RNA-MaP array", "in_short": "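The designed RNAs, transcribed from sequenced DNA templates on an Illumina sequencing chip, were incubated with fluorescently labeled MS2 coat protein at room temperature. Protein ranged from 1.5 nM to 3 μM, with 0.8–1.5 h incubation at the lowest and 10–20 min at the highest concentrations, in Tris-HCl pH 7.5 buffer with KCl, MgCl2, BSA, DTT, tRNA and Tween20, with or without input ligand. The median of per-cluster binding-curve fits gives the apparent Kd, and designs measured on fewer than 10 clusters were excluded.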"}, "MS2 coat protein [2]": {"test_system": "MS2 coat protein", "assay": "apparent Kd, MS2 coat protein; higher = weaker binding; RNA-MaP array; FMN 200 µM where present", "in_short": "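Stalled E. coli RNA polymerase transcribed each design on Illumina sequencing-chip clusters. The clusters were titrated with SNAP-549-labelled MS2 coat protein, starting at 0.7 or 1.5 nM and doubling up to 3 µM, first without ligand and then with constant ligand, in 100 mM Tris-HCl pH 7.5, 80 mM KCl, 4 mM MgCl2, BSA, DTT, yeast tRNA and Tween-20. Green signal was normalised to red-channel RNA signal and to the control-cluster median Fmax. The apparent Kd is the median of filtered binding-curve fits made for each cluster.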"}, "[3]": {"details": "designed as: ON switch for flavin mononucleotide, no ligand"}, "[4]": {"details": "ligand present: flavin mononucleotide, designed as: ON switch for flavin mononucleotide"}, "[5]": {"details": "designed as: OFF switch for flavin mononucleotide, no ligand"}, "[6]": {"details": "ligand present: flavin mononucleotide, designed as: OFF switch for flavin mononucleotide"}, "[7]": {"details": "designed as: OFF switch for tryptophan, no ligand"}, "[8]": {"details": "ligand present: tryptophan, designed as: OFF switch for tryptophan"}, "[9]": {"details": "designed as: ON switch for theophylline, no ligand"}, "[10]": {"details": "ligand present: theophylline, designed as: ON switch for theophylline"}}, "data": [{"sequence": "AGAGAAAAGUAACAUGAGGAUCACCCAUGUAUCCCACGAGUCAGAAGGAGCGGGUUGAUACGAGGCUAGGAUAUGAAGAGUCAU", "values": [{"measurement": "apparent Kd", "setting": "MS2 coat protein [1]; [3]", "result": 153, "unit": "nM"}, {"measurement": "apparent Kd", "setting": "MS2 coat protein [1]; [4]", "result": 98.7, "unit": "nM"}]}, {"sequence": "GUGGCGUAAGGAUAUCGUGGGAAGUGAUGAACGCUCUACUUCGAGAAGGUACAUGAGGAUCACCCAUGUGAGGG", "values": [{"measurement": "apparent Kd", "setting": "MS2 coat protein [1]; [5]", "result": 151, "unit": "nM"}, {"measurement": "apparent Kd", "setting": "MS2 coat protein [1]; [6]", "result": 129, "unit": "nM"}]}, {"sequence": "CAAGAGUUGUACAUUGUGAGGCGUCGGGAACGAGGACCGGUACGGCCGCCACUCGAAAAUUAACAUGAGGAUCACCCAUGUACAC", "values": [{"measurement": "apparent Kd", "setting": "MS2 coat protein [1]; [7]", "result": 70.8, "unit": "nM"}, {"measurement": "apparent Kd", "setting": "MS2 coat protein [1]; [8]", "result": 47.7, "unit": "nM"}]}, {"sequence": "UACAAACAUGAGGAUCACCCAUGUAGUGAUACCAGCAUAACAGAUUGCCCUUGGCAGCACCGGUUUGUACUCAAACGAAGUACGG", "values": [{"measurement": "apparent Kd", "setting": "MS2 coat protein [1]; [9]", "result": 64.2, "unit": "nM"}, {"measurement": "apparent Kd", "setting": "MS2 coat protein [1]; [10]", "result": 52.3, "unit": "nM"}]}, {"sequence": "GUCCACGUCCAAGGAUAUAAUACGAUACAUGAGGAUCACCCAUGUAAGGAGUGUAGAGUACGAUGUUAGAAGGUGGCAUUGCAG", "values": [{"measurement": "apparent Kd", "setting": "MS2 coat protein [1]; [5]", "result": 11.9, "unit": "nM"}, {"measurement": "apparent Kd", "setting": "MS2 coat protein [1]; [6]", "result": 11.1, "unit": "nM"}]}, {"sequence": "AACACGCUGGUAGGAUAUUACAACAUGAUGACUCGUCCAAGAAACAACAUGAGGAUCACCCAUGUUAAGAAGGACCACAAGAAA", "values": [{"measurement": "apparent Kd", "setting": "MS2 coat protein [1]; [5]", "result": 7.13, "unit": "nM"}, {"measurement": "apparent Kd", "setting": "MS2 coat protein [1]; [6]", "result": 7.92, "unit": "nM"}]}, {"sequence": "UAAAACAUGAGGAUCACCCAUGUAUUGAGUCGAGGACCGGUACGGCCGCCACUCGGCAAUAAUAACGACGCAUAGCAUGUAGGAA", "values": [{"measurement": "apparent Kd", "setting": "MS2 coat protein [1]; designed as: ON switch for tryptophan, no ligand", "result": 12.7, "unit": "nM"}, {"measurement": "apparent Kd", "setting": "MS2 coat protein [1]; ligand present: tryptophan, designed as: ON switch for tryptophan", "result": 14.5, "unit": "nM"}]}, {"sequence": "GGGAGAGAGGUCAGGAUAUUGCGGCGAAAUGCAGUCAAGAAGGGACAUGAGGAUCACCCAUGUACAUCAAGAGC", "values": [{"measurement": "apparent Kd", "setting": "MS2 coat protein [1]; [5]", "result": 6.38, "unit": "nM"}, {"measurement": "apparent Kd", "setting": "MS2 coat protein [1]; [6]", "result": 10.4, "unit": "nM"}]}, {"sequence": "UGGUGCCCUGUAUACAUUGUAAUCCUAAUGCGAGGACCGGUACGGCCGCCACUCGUUGCGGAACAUGAGGAUCACCCAUGUAACA", "values": [{"measurement": "apparent Kd", "setting": "MS2 coat protein [1]; [7]", "result": 18.3, "unit": "nM"}, {"measurement": "apparent Kd", "setting": "MS2 coat protein [1]; [8]", "result": 16.6, "unit": "nM"}]}, {"sequence": "CUACUCAUAGGAUAUGAAGCCCGAGACAUGAGGAUCACCCAUGUAUGAUCUACUGUGCGCUCAGAAGGAUGCAGUA", "values": [{"measurement": "apparent Kd", "setting": "MS2 coat protein [1]; [5]", "result": 23.9, "unit": "nM"}, {"measurement": "apparent Kd", "setting": "MS2 coat protein [1]; [6]", "result": 13.4, "unit": "nM"}]}, {"sequence": "ACUGGACAUGAGGAUCACCCAUGUGGCGAUACCAGUUUCAGCGGGAACCCUUGGCAGCGCGGUGCCGGCCAUAGAAGUUCUGGGA", "values": [{"measurement": "apparent Kd", "setting": "MS2 coat protein [1]; [9]", "result": 51.4, "unit": "nM"}, {"measurement": "apparent Kd", "setting": "MS2 coat protein [1]; [10]", "result": 60.1, "unit": "nM"}]}, {"sequence": "UGGACUGUGACAUGAGGAUCACCCAUGUAAAUAAUUCCGCAUAGAAGGGUCCAACGUAAAUGAAGACAGGAUAUAUGGGAGCGU", "values": [{"measurement": "apparent Kd", "setting": "MS2 coat protein [1]; [3]", "result": 45.4, "unit": "nM"}, {"measurement": "apparent Kd", "setting": "MS2 coat protein [1]; [4]", "result": 24, "unit": "nM"}]}, {"sequence": "UGUUUGGCUUCCUUUACAUGAGGAUCACCCAUGUUAUGUAAUUAGGAUAUCCAUGUGAGAUGGUUGGAGAAGGAAUGCAUGACG", "values": [{"measurement": "apparent Kd", "setting": "MS2 coat protein [1]; [5]", "result": 27, "unit": "nM"}, {"measurement": "apparent Kd", "setting": "MS2 coat protein [1]; [6]", "result": 33, "unit": "nM"}]}, {"sequence": "GUGAUCAGCGAGAAGGAGCGUGAACUGUUACGGAGAUGUAACAUAACAUGAGGAUCACCCAUGUGCUAGGAUAUCGGUAAAUAU", "values": [{"measurement": "apparent Kd", "setting": "MS2 coat protein [1]; [3]", "result": 13.3, "unit": "nM"}, {"measurement": "apparent Kd", "setting": "MS2 coat protein [1]; [4]", "result": 7.4, "unit": "nM"}]}, {"sequence": "GGUACCGCGGUGAGGAUAUCCUGCGUUUGGCAGCUGGAGAAGGCACAUGAGGAUCACCCAUGUAAAGAGAAUGC", "values": [{"measurement": "apparent Kd", "setting": "MS2 coat protein [1]; [5]", "result": 10.5, "unit": "nM"}, {"measurement": "apparent Kd", "setting": "MS2 coat protein [1]; [6]", "result": 16.2, "unit": "nM"}]}, {"sequence": "UCAGUUCAAGGAUAUACAUGAGGAUCACCCAUGUACCGCAAUGUAGAAAAGUGACGUAGUAGAAGGUGAAACGA", "values": [{"measurement": "apparent Kd", "setting": "MS2 coat protein [1]; [5]", "result": 23.6, "unit": "nM"}, {"measurement": "apparent Kd", "setting": "MS2 coat protein [1]; [6]", "result": 21, "unit": "nM"}]}, {"sequence": "AGCGUUGCAGAGAAGGCGGUAUGAGUUACGCUCUCACACAUGAGGAUCACCCAUGUAAUGACGUCCGAGGAUAUCUCACAACUC", "values": [{"measurement": "apparent Kd", "setting": "MS2 coat protein [1]; [5]", "result": 5.47, "unit": "nM"}, {"measurement": "apparent Kd", "setting": "MS2 coat protein [1]; [6]", "result": 5.81, "unit": "nM"}]}, {"sequence": "AGUAAAAGAGGAUAUACAUGAGGAUCACCCAUGUUGGCGCAGACAAUCGAUGCAUCGAGUAGAAGGCUUUCAAU", "values": [{"measurement": "apparent Kd", "setting": "MS2 coat protein [1]; [5]", "result": 21.3, "unit": "nM"}, {"measurement": "apparent Kd", "setting": "MS2 coat protein [1]; [6]", "result": 17.1, "unit": "nM"}]}, {"sequence": "ACAUGAGGAUCACCCAUGUGGUCGGCUAUCUACCCAAUGGGCGAGGAUAUCGAGGCAAGAUAAUUCGAGAAGGCGCGUAAGAUA", "values": [{"measurement": "apparent Kd", "setting": "MS2 coat protein [1]; [5]", "result": 101, "unit": "nM"}, {"measurement": "apparent Kd", "setting": "MS2 coat protein [1]; [6]", "result": 47.4, "unit": "nM"}]}, {"sequence": "CGUGAAUACGAAGGAUAUGAAACAUGAGGAUCACCCAUGUAAGGUUUAAGCGACGGCUUGACAGGUCAGAAGGUCGUCCGCAUG", "values": [{"measurement": "apparent Kd", "setting": "MS2 coat protein [1]; [3]", "result": 42.2, "unit": "nM"}, {"measurement": "apparent Kd", "setting": "MS2 coat protein [1]; [4]", "result": 27.8, "unit": "nM"}]}, {"sequence": "GUAUGUGGUGAGGAUAUCCACCCGCGGGUAUAUGGAGAAGGCACUACAUGAGGAUCACCCAUGUUAACUUGCCA", "values": [{"measurement": "apparent Kd", "setting": "MS2 coat protein [1]; [5]", "result": 10.1, "unit": "nM"}, {"measurement": "apparent Kd", "setting": "MS2 coat protein [1]; [6]", "result": 31.8, "unit": "nM"}]}, {"sequence": "UAUGUACGUAGGGACAUGAGGAUCACCCAUGUGGUCCGUAUUAGAAGGACGAAUACCGAUAAAACGUAGGAUAUAAUAACUCCG", "values": [{"measurement": "apparent Kd", "setting": "MS2 coat protein [1]; [5]", "result": 134, "unit": "nM"}, {"measurement": "apparent Kd", "setting": "MS2 coat protein [1]; [6]", "result": 148, "unit": "nM"}]}, {"sequence": "GCCAUCGUAUGAGGAUAUGGCACCGAAACGGUGCCAGAAGGCAUGUCGAUAGACAUGAGGAUCACCCAUGUAUUAACGAUGGCA", "values": [{"measurement": "apparent Kd", "setting": "MS2 coat protein [2]; [3]", "result": 1120, "unit": "nM"}, {"measurement": "apparent Kd", "setting": "MS2 coat protein [2]; [4]", "result": 117, "unit": "nM"}]}, {"sequence": "AUACCUUAUGAGAAGGCGAUCAUGAAACAUGAUCGAGGAUAUCAUGUAAACAUGAGGAUCACCCAUGUAUGGGUAUUAUGGUAA", "values": [{"measurement": "apparent Kd", "setting": "MS2 coat protein [2]; [3]", "result": 26.5, "unit": "nM"}, {"measurement": "apparent Kd", "setting": "MS2 coat protein [2]; [4]", "result": 9.1, "unit": "nM"}]}, {"sequence": "CGUCGAUACCAGAAGGACAUGAGGAUCACCCAUGUAGGAUAUGGGUGACCGGGAUGGCAGACACGGUGCCCGGGCACAUGCGAC", "values": [{"measurement": "apparent Kd", "setting": "MS2 coat protein [2]; [3]", "result": 28.9, "unit": "nM"}, {"measurement": "apparent Kd", "setting": "MS2 coat protein [2]; [4]", "result": 9.54, "unit": "nM"}]}, {"sequence": "GUCAUGUUAGGAUAUCAAACAUGUGACUUCGGUCACUGUCCUGAGAAGGAACAUGAGGAUCACCCAUGUUGGAC", "values": [{"measurement": "apparent Kd", "setting": "MS2 coat protein [2]; [5]", "result": 17.8, "unit": "nM"}, {"measurement": "apparent Kd", "setting": "MS2 coat protein [2]; [6]", "result": 47.4, "unit": "nM"}]}]}
